For test [1], the target named is Neuronal acetylcholine receptor; alpha4/beta2 (Rattus norvegicus, UniProt P09483+P12390). The experiment in a line: Displacement of [3H]epibatidine from rat alpha4beta2 nAChR expressed in HEK293 cell membranes after 4 hrs by scintillation counting method. A digest of the protocol: (§1)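 Membranes from HEK293 lines stably expressing α3β4, α4β4 or α4β2 nAChR, [3H]epibatidine competition binding. Ki came from concentration-inhibition curves. Means of 3–5 experiments in duplicate.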
A general note: Loss of bound radioactivity is the signal in a displacement assay; it reports binding, not function.

For test [2], the target named is T1, Neuronal acetylcholine receptor subunit alpha-7 (Homo sapiens, UniProt P36544). As to the kind of experiment: Agonist activity at human alpha7 nAChR expressed in HEK293 cells co-expressing Ric-3/NACHO assessed as induction of calcium mobilization at 1 to 3 uM measured up to 90 secs in presence of PNU-120596 by FLIPR assay. The test is classed as cell-based.
For test [3], the target named is Neuronal acetylcholine receptor; alpha4/beta4 (Rattus norvegicus, UniProt P09483+P12392). As to the kind of experiment: Displacement of [3H]epibatidine from rat alpha4beta4 nAChR expressed in HEK293 cell membranes after 4 hrs by scintillation counting method. The essentials:
as §1

Test [4] concerns the target T2, Neuronal acetylcholine receptor; alpha3/beta4 (Rattus norvegicus, UniProt P04757+P12392). As to the kind of experiment: Antagonist activity at rat alpha3beta4 nAChR expressed in HEK293 cells assessed as inhibition of (S)-nicotine-induced […] response measured up to 90 secs by FMP assay. It counts as cell-based. A digest of the protocol: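 Rat α3β4 nAChR in stably expressing HEK293 cells, FLIPR Membrane Potential Blue assay. Antagonist mode against (S)-nicotine at EC70–EC90. IC50 derived from concentration-inhibition curves. Means of 3–5 experiments in duplicate.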

The target of test [5] is T1, Neuronal acetylcholine receptor subunit alpha-7. The experiment in a line: Agonist activity at human alpha7 nAChR expressed in HEK293 cells co-expressing Ric-3/NACHO assessed as induction of calcium mobilization at 0.3 to 3 uM measured up to 90 secs in presence of PNU-120596 by FLIPR assay. The test is classed as cell-based.
Test [6] concerns the target Nicotinic acetylcholine receptor alpha-4/beta-2 (Mus musculus, UniProt Q8R493+Q9ERK7). The experiment in a line: Antagonist activity at mouse alpha4beta2 nAChR expressed in HEK293 cells assessed as inhibition of (S)-nicotine-induced […] response measured up to 90 secs by FMP assay. The test is classed as cell-based. The essentials:
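Mouse α4β2 nAChR in stably expressing HEK293T cells, FLIPR Membrane Potential Blue assay. IC50 came from concentration-inhibition curves. Means of 3–5 experiments in duplicate.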

The target of test [7] is T1, Neuronal acetylcholine receptor subunit alpha-7. The experiment in a line: Agonist activity at human alpha7 nAChR expressed in HEK293 cells co-expressing Ric-3/NACHO assessed as induction of calcium mobilization at >= 10 uM measured up to 90 secs in presence of PNU-120596 by FLIPR assay. It counts as cell-based. (Calcium flux is commonly read through the fluorescence of an indicator in the cells.)

The target of test [8] is T2, Neuronal acetylcholine receptor; alpha3/beta4. As to the kind of experiment: Displacement of [3H]epibatidine from rat alpha3beta4 nAChR expressed in HEK293 cell membranes after 4 hrs by scintillation counting method. The essentials:
as §1

For test [9], the target named is T1, Neuronal acetylcholine receptor subunit alpha-7. The experiment in a line: Agonist activity at human alpha7 nAChR expressed in HEK293 cells co-expressing Ric-3/NACHO assessed as induction of calcium mobilization at 30 uM measured up to 90 secs in presence of PNU-120596 by FLIPR assay. The test is classed as cell-based.
For test [10] the target is unchanged. As to the kind of experiment: Agonist activity at human alpha7 nAChR expressed in HEK293 cells co-expressing Ric-3/NACHO assessed as induction of calcium mobilization at 10 uM measured up to 90 secs in presence of PNU-120596 by FLIPR assay. It counts as cell-based.
Test [11] addresses Neuronal acetylcholine receptor; alpha4/beta2 (Rattus norvegicus) (UniProt P09483+P12390). The experiment in a line: Potency index, ratio of DHbetaE Ki to test compound Ki for rat alpha4beta2 nAChR. The test is classed as protein-complex assay.
The species named for test [12] is Rattus norvegicus. The experiment in a line: Selectivity ratio of Ki for rat alpha3beta4 nAChR to Ki for rat alpha4beta2 nAChR.
The target of test [13] is T1, Neuronal acetylcholine receptor subunit alpha-7. As to the kind of experiment: Agonist activity at human alpha7 nAChR expressed in HEK293 cells co-expressing Ric-3/NACHO assessed as induction of calcium mobilization measured up to 90 secs in presence of PNU-120596 by FLIPR assay. It counts as cell-based. The essentials:
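Human α7 nAChR stably co-expressed with Ric-3 and NACHO in HEK293 cells, Ca2+/Fluo-4 fluorescence assay. Assay buffer held 3 μM PNU-120596 (α7 PAM) to slow desensitization. Agonist concentration-response curves gave EC50 and Rmax. Means of 3–5 experiments run in duplicate.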

For test [14], the species on record is Rattus norvegicus. As to the kind of experiment: Selectivity ratio of Ki for rat alpha4beta4 nAChR to Ki for rat alpha4beta2 nAChR.
The subject of test [15] is Mus musculus. As to the kind of experiment: Anti-depressant like activity in mouse assessed as increase in swimming activity at 10 mg/kg, sc administered 15 mins prior to testing by forced swim test. It counts as functional, organism-based. A digest of the protocol:
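Mice (n = 9–10) placed singly in a 16 cm beaker filled with water to 20 cm at 23.5–24.5 °C. Total swim distance over the 6 min test was recorded by overhead camera. Analysed by one-way ANCOVA, then planned pairwise comparisons of predicted means.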

Test [16] has as its target Neuronal acetylcholine receptor; alpha4/beta4 (Rattus norvegicus) (UniProt P09483+P12392). The experiment in a line: Potency index, ratio of DHbetaE Ki to test compound Ki for rat alpha4beta4 nAChR. It counts as protein-complex assay.
The target of test [17] is Neuronal acetylcholine receptor; alpha3/beta4 (Rattus norvegicus) (UniProt P04757+P12392). The experiment in a line: Potency index, ratio of DHbetaE Ki to test compound Ki for rat alpha3beta4 nAChR. The test is classed as protein-complex assay.
Test [18] can be described thus: Selectivity ratio of IC50 for rat alpha3beta4 nAChR to IC50 for mouse alpha4beta2 nAChR.
For test [19], the target named is Neuronal acetylcholine receptor; alpha4/beta2 (Homo sapiens, UniProt P17787+P43681). The experiment in a line: Displacement of [3H]cytisine from human alpha4beta2 nAChR expressed in human SH-EP1 cell membranes after 75 mins by liquid scintillation spectrometry.
Test [20] concerns Mus musculus. As to the kind of experiment: Anti-depressant like activity in sc dosed mouse assessed as increase in swimming activity administered 15 mins prior to testing by forced swim test. It counts as functional, organism-based. The essentials:
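Mouse forced swim test, n = 9–10 per group, doses 1, 3 and 10 mg/kg. Each mouse was placed in a 16 cm diameter beaker with 20 cm of water at 23.5–24.5 °C for 6 min. Camera-tracked total swim distance was scored after the first minute. Analysed by one-way ANCOVA with planned pairwise comparisons.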

The source made the active and inactive calls. The rule behind the calls is not given here. Some results are limits rather than exact numbers.

Chain of Neuronal acetylcholine receptor; alpha4/beta2 (Rattus norvegicus, UniProt P09483+P12390) (P09483 whole entry): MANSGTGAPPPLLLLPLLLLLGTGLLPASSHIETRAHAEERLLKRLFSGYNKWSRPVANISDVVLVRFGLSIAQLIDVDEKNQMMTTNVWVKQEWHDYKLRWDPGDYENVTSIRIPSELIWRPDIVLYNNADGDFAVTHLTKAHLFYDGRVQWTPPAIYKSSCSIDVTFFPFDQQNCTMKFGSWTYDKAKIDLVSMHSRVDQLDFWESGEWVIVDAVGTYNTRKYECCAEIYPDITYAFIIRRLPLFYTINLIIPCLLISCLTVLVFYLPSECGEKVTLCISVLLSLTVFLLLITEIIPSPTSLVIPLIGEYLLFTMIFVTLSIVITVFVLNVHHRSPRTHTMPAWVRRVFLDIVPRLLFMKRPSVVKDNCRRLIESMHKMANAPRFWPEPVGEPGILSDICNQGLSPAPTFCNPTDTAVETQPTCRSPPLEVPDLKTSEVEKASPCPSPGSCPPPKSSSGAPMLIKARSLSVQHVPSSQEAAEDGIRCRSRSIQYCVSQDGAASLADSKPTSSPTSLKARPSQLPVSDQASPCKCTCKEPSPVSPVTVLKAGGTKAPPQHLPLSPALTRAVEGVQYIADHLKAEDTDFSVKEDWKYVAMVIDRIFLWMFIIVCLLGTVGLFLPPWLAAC
Chain of Neuronal acetylcholine receptor; alpha4/beta2 (Rattus norvegicus, UniProt P09483+P12390) (P12390 whole entry): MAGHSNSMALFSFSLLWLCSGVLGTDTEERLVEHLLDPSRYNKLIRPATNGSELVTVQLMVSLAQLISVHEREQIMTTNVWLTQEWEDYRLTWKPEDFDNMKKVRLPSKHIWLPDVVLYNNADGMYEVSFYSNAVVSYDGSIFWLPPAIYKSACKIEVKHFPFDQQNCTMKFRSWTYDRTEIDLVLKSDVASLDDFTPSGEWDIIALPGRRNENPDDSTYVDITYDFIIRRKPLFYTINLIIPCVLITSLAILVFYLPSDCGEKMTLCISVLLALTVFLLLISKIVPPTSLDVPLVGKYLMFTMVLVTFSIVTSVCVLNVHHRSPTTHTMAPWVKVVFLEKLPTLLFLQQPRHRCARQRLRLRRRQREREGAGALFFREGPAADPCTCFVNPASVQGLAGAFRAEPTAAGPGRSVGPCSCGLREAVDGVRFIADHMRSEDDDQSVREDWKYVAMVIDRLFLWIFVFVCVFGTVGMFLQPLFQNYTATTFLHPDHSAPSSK
Chain of Neuronal acetylcholine receptor; alpha4/beta4 (P09483 whole entry): as the sequence (P09483 whole entry) above
Chain of Neuronal acetylcholine receptor; alpha4/beta4 (P12392 whole entry): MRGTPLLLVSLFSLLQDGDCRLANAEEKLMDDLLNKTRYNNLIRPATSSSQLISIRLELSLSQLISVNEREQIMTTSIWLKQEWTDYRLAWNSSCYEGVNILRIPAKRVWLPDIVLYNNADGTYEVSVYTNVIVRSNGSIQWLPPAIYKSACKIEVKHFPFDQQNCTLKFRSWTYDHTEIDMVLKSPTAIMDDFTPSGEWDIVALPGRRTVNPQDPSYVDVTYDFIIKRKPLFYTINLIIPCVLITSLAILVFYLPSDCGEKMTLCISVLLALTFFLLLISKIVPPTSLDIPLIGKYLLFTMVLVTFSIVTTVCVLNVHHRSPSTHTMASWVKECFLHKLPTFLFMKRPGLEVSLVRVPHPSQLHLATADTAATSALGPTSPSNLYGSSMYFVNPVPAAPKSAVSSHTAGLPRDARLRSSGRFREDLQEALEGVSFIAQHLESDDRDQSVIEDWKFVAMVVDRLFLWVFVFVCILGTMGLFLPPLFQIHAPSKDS
T1 sequence (P36544 whole entry): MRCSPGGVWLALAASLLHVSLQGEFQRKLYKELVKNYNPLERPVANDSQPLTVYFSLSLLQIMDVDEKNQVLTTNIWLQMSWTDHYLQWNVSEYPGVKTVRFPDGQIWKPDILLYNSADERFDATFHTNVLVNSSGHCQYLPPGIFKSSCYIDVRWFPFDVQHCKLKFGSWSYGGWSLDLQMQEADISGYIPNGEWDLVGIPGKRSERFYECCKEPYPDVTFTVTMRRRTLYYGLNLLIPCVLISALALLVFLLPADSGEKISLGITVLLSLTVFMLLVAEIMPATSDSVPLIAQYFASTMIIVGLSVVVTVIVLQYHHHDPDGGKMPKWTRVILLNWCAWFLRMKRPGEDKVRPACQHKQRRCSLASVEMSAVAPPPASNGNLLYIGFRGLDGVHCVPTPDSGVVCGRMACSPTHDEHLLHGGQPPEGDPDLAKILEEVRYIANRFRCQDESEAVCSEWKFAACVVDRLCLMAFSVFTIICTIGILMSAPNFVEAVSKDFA
Chain of Nicotinic acetylcholine receptor alpha-4/beta-2 (Q9ERK7 whole entry): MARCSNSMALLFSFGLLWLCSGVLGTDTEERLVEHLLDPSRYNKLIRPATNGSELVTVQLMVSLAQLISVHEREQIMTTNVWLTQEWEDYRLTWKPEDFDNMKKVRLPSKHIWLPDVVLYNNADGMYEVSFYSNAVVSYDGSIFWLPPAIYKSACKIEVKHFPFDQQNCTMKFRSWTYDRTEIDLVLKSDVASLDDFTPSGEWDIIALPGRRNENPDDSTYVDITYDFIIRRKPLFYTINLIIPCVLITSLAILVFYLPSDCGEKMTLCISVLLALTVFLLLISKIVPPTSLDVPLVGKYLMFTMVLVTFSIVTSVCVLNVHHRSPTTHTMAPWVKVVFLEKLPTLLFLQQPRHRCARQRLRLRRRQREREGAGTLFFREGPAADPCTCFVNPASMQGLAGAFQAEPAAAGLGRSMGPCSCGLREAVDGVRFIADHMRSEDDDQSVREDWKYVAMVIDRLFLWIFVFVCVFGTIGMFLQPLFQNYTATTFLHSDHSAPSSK
Chain of Nicotinic acetylcholine receptor alpha-4/beta-2 (Q8R493 whole entry): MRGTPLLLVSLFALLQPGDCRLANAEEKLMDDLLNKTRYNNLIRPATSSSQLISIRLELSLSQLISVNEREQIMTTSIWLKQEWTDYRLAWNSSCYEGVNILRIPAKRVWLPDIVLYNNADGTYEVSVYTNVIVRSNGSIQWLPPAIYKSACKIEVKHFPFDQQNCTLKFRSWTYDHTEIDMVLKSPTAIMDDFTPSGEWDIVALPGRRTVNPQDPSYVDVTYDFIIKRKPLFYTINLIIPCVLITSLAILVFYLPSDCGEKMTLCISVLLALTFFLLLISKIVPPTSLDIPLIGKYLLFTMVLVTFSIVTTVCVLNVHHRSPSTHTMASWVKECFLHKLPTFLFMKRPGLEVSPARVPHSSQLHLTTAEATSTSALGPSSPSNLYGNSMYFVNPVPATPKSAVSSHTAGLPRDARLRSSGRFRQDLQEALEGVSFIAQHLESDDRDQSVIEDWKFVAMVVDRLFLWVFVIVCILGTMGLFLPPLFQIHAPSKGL
T2 sequence (P04757 whole entry): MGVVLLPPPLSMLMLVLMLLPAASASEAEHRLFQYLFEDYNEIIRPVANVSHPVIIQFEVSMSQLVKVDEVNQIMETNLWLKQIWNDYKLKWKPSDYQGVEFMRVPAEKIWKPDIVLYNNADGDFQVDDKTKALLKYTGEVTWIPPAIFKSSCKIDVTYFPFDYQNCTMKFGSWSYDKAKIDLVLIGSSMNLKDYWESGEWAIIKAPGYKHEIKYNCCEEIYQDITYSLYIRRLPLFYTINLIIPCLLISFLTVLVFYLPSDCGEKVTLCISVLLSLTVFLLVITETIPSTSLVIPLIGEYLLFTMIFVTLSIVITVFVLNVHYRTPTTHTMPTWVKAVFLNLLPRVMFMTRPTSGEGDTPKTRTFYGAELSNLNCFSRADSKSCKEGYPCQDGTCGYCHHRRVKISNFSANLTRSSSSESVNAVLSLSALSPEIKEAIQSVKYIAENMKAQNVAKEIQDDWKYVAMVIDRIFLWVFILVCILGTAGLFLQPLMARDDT
T2 sequence (P12392 whole entry): as the sequence (P12392 whole entry) above
Chain of Neuronal acetylcholine receptor; alpha4/beta2 (Homo sapiens, UniProt P17787+P43681) (P17787 whole entry): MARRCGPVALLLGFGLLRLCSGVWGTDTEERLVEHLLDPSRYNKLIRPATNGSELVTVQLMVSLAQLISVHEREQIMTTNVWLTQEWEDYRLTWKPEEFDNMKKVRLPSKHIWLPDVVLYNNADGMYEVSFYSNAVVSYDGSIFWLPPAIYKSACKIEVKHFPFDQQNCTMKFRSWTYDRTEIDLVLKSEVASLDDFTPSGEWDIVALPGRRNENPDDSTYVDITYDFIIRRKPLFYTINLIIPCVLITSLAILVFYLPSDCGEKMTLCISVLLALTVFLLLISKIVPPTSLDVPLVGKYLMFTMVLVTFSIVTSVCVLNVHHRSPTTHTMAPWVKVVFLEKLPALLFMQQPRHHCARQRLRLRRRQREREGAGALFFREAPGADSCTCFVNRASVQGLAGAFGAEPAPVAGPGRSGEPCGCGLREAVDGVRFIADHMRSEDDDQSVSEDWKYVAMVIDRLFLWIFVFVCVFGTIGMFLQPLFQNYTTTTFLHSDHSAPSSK
Chain of Neuronal acetylcholine receptor; alpha4/beta2 (Homo sapiens, UniProt P17787+P43681) (P43681 whole entry): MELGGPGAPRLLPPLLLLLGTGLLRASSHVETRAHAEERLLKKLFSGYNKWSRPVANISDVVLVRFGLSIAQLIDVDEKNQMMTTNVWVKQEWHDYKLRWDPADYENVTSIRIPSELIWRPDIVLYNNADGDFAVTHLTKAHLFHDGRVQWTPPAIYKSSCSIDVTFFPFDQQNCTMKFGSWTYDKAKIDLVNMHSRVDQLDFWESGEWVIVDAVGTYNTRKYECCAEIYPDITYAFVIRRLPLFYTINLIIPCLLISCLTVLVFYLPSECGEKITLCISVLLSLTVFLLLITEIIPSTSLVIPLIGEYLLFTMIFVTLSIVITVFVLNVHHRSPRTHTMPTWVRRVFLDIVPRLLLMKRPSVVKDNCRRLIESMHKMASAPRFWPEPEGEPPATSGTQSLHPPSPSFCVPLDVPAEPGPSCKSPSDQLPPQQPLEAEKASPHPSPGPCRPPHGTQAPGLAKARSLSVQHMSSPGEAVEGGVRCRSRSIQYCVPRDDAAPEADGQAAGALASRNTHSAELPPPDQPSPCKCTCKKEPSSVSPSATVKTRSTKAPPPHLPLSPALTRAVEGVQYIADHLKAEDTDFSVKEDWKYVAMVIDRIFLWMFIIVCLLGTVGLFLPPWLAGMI

The term Ki denotes the dissociation constant of the complex between target and ligand, obtained from inhibition or displacement. A low value points to tighter binding. The term IC50 denotes the concentration needed to halve the response being measured. Regarding `COc1cc2c(cc1OCc1ccccc1)CC[N+](C)(C)C2`, the Ki in [1] was 0.47 µM; in test [3] it was 50 µM; in test [8] it was 30 µM. Besides, the Activity result in test [2] and in test [5] was “Dose-dependent effect” in each case. The IC50 was more than 300 µM in test [4] and 7.2 µM in [6]. Moreover, the result in test [7] was inactive.
As to `COc1cc2c(cc1OCc1ccccc1)CC[N+]1(C)CCCC21` (configuration not stated), the inhibition constant Ki in [1] is 2.1 µM; in test [3], 300 µM; in test [8] it was 300 µM. The 50% inhibitory concentration (IC50) was 300 µM in test [4] and 3.1 µM in test [6]. In test [5], the Activity entry is “Dose-dependent effect”. For the same compound, the outcome in [7] was inactive.
In the case of `c1c2c(cc3c1OCO3)[C@@H]1CCCN1CC2`, the Ki is 4.5 µM in test [1], 100 µM in [3] and more than 100 µM in test [8]. Also, the outcome in test [9] was Active. In addition, the IC50 in [4] is more than 100 µM; in test [6], 30 µM.
As for `COc1ccc(CC2c3cc(OC)c(OC)cc3CC[N+]2(C)C)cc1OC` (configuration not stated), the inhibitory constant (Ki) in test [1], in [3] and in test [8] was more than 100 µM in each case. Also, the IC50 in test [4] and in test [6] was more than 100 µM each time. Besides, the result in [10] was Active.
Turning to `COc1cc2c(cc1OCc1ccccc1)C1CCC[N+]1(C)CC2` (configuration not stated), the results for the inhibition constant (Ki) in test [1], in [3] and in [8] were 11 µM, 300 µM and 300 µM, respectively. Also, the half-inhibitory concentration (IC50) amounted to 300 µM in test [4] and 5.7 µM in test [6]. Further, in test [5], the Activity result is “Dose-dependent effect”. For the same compound, the outcome in [7] was inactive.
As usually defined, the EC50 is the concentration needed to bring the measured effect to its halfway point. On to `C[N+]12CCCC1c1cc3c(cc1CC2)OCO3` (configuration not stated), for which the inhibitory constant (Ki) is 0.14 µM in [1], 50 µM in test [3] and 30 µM in [8]. Further, the Ratio Ki was found to be 5 in [11], 210 in the test filed under Rattus norvegicus [12] and 360 in the test listed under Rattus norvegicus [14]. Besides, the figures for the IC50 in test [4] and in [6] were 30 µM and 0.52 µM, respectively. Further, the concentration giving a half-maximal response (EC50) in test [13] is 2.6 µM.
With `C[N+]12CCC[C@@H]1c1cc3c(cc1CC2)OCO3` (some centres not stated), the Ki in [1] came to 0.045 µM; in test [3] it was 2.7 µM; in test [8], 11 µM. The Ratio Ki in [11], in [16] and in test [17] was 10 each time. Moreover, in the test with Mus musculus [15], the result was Active. For the same compound, the Ratio IC50 in test [18] came out at 230. Besides, the IC50 came out at 50 µM in [4] and 0.22 µM in [6]. Besides, the EC50 in [13] worked out at 1.6 µM.
As to `C[N+]1(C)CCc2cc3c(cc2C1)OCO3`, the figures for the Ki in [1], in test [3] and in [8] were 0.38 µM, 30 µM and 50 µM, respectively. The values for the Ratio Ki in the test filed under Rattus norvegicus [12] and in the test filed under Rattus norvegicus [14] were 130 and 80, respectively. Further, the values for the IC50 in test [4] and in test [6] were more than 300 µM and 12 µM, respectively. In addition, the concentration giving a half-maximal response (EC50) in test [13] amounted to 2.6 µM.
In [19], `COc1cc2c(cc1O)CCN1CC=C3C=C[C@H](OC)C[C@]321` [ERYSODINE] showed an inhibition constant (Ki) of 0.05 µM.
With `COc1cc2c(cc1OCc1ccccc1)C[N+](C)(C)CC2`, the inhibition constant (Ki) in test [1] is 4.5 µM; in [3] it was 17 µM; in [8], 30 µM. For the same compound, the half-inhibitory concentration (IC50) in test [4] was more than 300 µM; in test [6] it was 30 µM. The result in [7] was inactive.
For `c1c2c(cc3c1OCO3)[C@H]1CCCN1CC2`, the inhibition constant Ki was 0.17 µM in [1], 6.6 µM in [3] and 100 µM in test [8]. In addition, the IC50 in [4] was more than 100 µM; in [6] it was 1.3 µM. Moreover, in [10], the result was Active. Also, the Activity result with Mus musculus [20] is “Dose-dependent effect”.
For `CC[N+]1(C)CCc2cc(OC)c(OC)cc2C1` (configuration not stated), the inhibition constant (Ki) is 9.7 µM in test [1], more than 300 µM in test [3] and more than 300 µM in test [8]. In test [9], the outcome was Active. Further, the IC50 in [4] is more than 300 µM; in test [6], 11 µM.

The values are drawn from ChEMBL document CHEMBL4052830, “Dual Nicotinic Acetylcholine Receptor α4β2 Antagonists/α7 Agonists: Synthesis, Docking Studies, and Pharmacological Evaluation of Tetrahydroisoquinolines and Tetrahydroisoquinolinium Salts” (J Med Chem, 2018).
